Experimental data pooled from the literature.
Lines come from different studies, so protocols differ. Converted amounts (≈) assume the structure as drawn.
Organism: Mycobacterium tuberculosis

CN(CC[C@H](N)CC(=O)N[C@H]1C=C[C@H](n2ccc(N)nc2=O)O[C@@H]1C(=O)O)C(=N)N
IC50 (microbial growth; H37RA): 19000 nM

c1cc(Cn2cnc3ccccc32)nc(Cn2cnc3ccccc32)c1
MBC (microbial killing; H37RV; 21 days): > 50 µM

CCCCCCC#Cc1cncc(-c2nnc(SCc3ccc(C#N)cc3)n2C)c1
IC50 (microbial growth): 2300 nM

COC(=O)c1cc(-c2cccc(NC(=S)Nc3ccc(F)c(Cl)c3)c2)on1
MIC (microbial growth; ATCC27294 H37RV; 7 days): 4 µg/mL (≈ 9.86 µM)

[H]/N=C(/N)N[C@H]1[C@H](O)[C@@H](O)[C@H](O[C@@H]2O[C@@H](C)[C@](O)(C=O)[C@H]2O[C@@H]2O[C@@H](CO)[C@H](O)[C@@H](O)[C@@H]2NC)[C@@H](N/C(N)=N\[H])[C@@H]1O
IC50 (microbial growth; H37RV): 200 nM

Cc1ccc(NC(=O)c2cc(N3CCNCC3)cc(C(F)(F)F)c2)cc1Nc1nccn1-c1cc(NC2CC2)ncn1
MIC50 (microbial growth; H37RV): 0.63 µM (≈ 0.364 µg/mL)

NNC(=O)c1ccncc1
IC50 (microbial growth; ERDMAN): 180 nM

O=C(O)c1nccnc1NC(=O)c1cccc2ccccc12
MIC50 (microbial growth; ATCC27294 H37RV): 1000 µM (≈ 293 µg/mL)

COC(=O)c1cc(-c2cccc(NC(=O)Nc3cccc(Br)c3)c2)on1
MIC (microbial growth; ATCC27294 H37RV; 7 days): 0.5 µg/mL (≈ 1.2 µM)

O=C(C[n+]1ccn(Cc2cccc(Cn3cc[n+](CC(=O)c4ccc([N+](=O)[O-])cc4)c3)n2)c1)c1ccc([N+](=O)[O-])cc1
MBC (microbial killing; H37RV; 21 days): 100 µM

COC(=O)c1cc(-c2cccc(NC(=O)Nc3cccc(C(F)(F)F)c3)c2)on1
MIC (microbial growth; ATCC27294 H37RV; 7 days): 2 µg/mL (≈ 4.93 µM)

Cc1cn(-c2cc(C(=O)Nc3ccc(C)c(Nc4nccn4-c4cc(NC5CC5)ncn4)c3)cc(C(F)(F)F)c2)cn1
MIC50 (microbial growth; H37RV): 0.65 µM (≈ 0.373 µg/mL)

CCCCCCC#Cc1cncc(-c2nnc(SCc3ccc([N+](=O)[O-])o3)n2C2CC2)c1
IC90 (microbial growth; ERDMAN): 130 nM

CCOC(=O)c1c(NC(=O)c2c(F)c(F)c(F)c(F)c2F)sc2c1CCN(CC)C2
MIC90 (microbial growth; H37RV): 0.23 µM (≈ 0.103 µg/mL)

CCCCCCC#Cc1cncc(-c2nnc(SCc3cc([N+](=O)[O-])cc([N+](=O)[O-])c3)n2C)c1
IC50 (microbial growth): 61 nM

COC(=O)c1cc(-c2cccc(NC(=O)Nc3ccc(Cl)cc3Cl)c2)on1
MIC (microbial growth; ATCC27294 H37RV; 7 days): 0.5 µg/mL (≈ 1.23 µM)

CCCCCCC#Cc1cncc(-c2nnc(SCc3ccc([N+](=O)[O-])cc3)n2C)c1
IC90 (microbial growth; ERDMAN): > 50000 nM

[H]/N=C(/N)N[C@H]1[C@H](O)[C@@H](O)[C@H](O[C@@H]2O[C@@H](C)[C@](O)(C=O)[C@H]2O[C@@H]2O[C@@H](CO)[C@H](O)[C@@H](O)[C@@H]2NC)[C@@H](N/C(N)=N\[H])[C@@H]1O
MIC (microbial growth; ATCC27294 H37RV; 7 days): 0.5 µg/mL (≈ 0.86 µM)
